# ChEMBL document CHEMBL4627381, “Licochalcone A Selectively Resensitizes ABCG2-Overexpressing Multidrug-Resistant Cancer Cells to Chemotherapeutic Drugs” (J Nat Prod, 2020)
# Tests used:
# NCI-H460 = assay: Effect on topotecan-induced cytotoxicity against human H460 cells assessed as fold change in topotecan IC50 at 2 uM after 72 hrs by MTT assay relative to topotecan IC50; format: functional
# In short: (§1)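 Parental S1 colon and H460 lung cancer cells were exposed for 72 h to a mitoxantrone or topotecan concentration series, with or without modulator at 0.5–3.0 μM, and read by MTT. Fold-reversal is IC50 without modulator divided by IC50 with modulator, taken from dose-response curves of three independent experiments.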
# S1 [1] = assay: Induction of apoptosis in human S1 cells assessed as late apoptotic cells at 10 uM incubated for 48 hrs by annexin V/propidium iodide staining based flow cytometry (reference value: 3.6%); format: functional
# In short: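 S1 cells were exposed for 48 h to DMSO, 10 μM compound, 5 μM topotecan, or 5 μM topotecan plus 10 μM compound. They were then stained with 1.25 μg/mL annexin V–FITC and 0.1 mg/mL PI for 15 min at room temperature. 10000 cells per sample were analysed by flow cytometry; three independent experiments.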
# HEK293 [2] = assay: Effect on etoposide-induced cytotoxicity against HEK293 cells assessed as fold change in etoposide IC50 at 2 uM after 72 hrs by CCK8 assay relative to etoposide IC50; format: cell-based; settings: human, hek293, 72 h
# In short: (§2)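 Reversal assay in parental pcDNA-HEK293 and transfected HEK293 lines (ABCB1 for colchicine, ABCC1 for etoposide, ABCG2 for mitoxantrone/topotecan). Substrate drug series was given with or without nontoxic modulator (0.5, 1.0, 2.0 or 3.0 μM) for 72 h, with a CCK-8 read-out. Fold-reversal is substrate IC50 without modulator divided by IC50 with modulator. Three independent experiments.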
# HEK293 [3] = assay: Effect on mitoxantrone-induced cytotoxicity against HEK293 cells assessed as fold change in mitoxantrone IC50 at 0.5 uM after 72 hrs by CCK8 assay relative to mitoxantrone IC50; format: cell-based; settings: human, hek293, 72 h; in short: as §2
# [4] = biological target: T1, ATP-dependent translocase ABCB1 (Homo sapiens, UniProt P08183); assay: Reversal of human ABCB1-mediated multidrug resistance in HEK293/MDR19 cells assessed as fold change in colchicine IC50 at 3 uM after 72 hrs by CCK8 relative to colchicine IC50; format: cell-based
# T1 sequence (P08183 whole entry): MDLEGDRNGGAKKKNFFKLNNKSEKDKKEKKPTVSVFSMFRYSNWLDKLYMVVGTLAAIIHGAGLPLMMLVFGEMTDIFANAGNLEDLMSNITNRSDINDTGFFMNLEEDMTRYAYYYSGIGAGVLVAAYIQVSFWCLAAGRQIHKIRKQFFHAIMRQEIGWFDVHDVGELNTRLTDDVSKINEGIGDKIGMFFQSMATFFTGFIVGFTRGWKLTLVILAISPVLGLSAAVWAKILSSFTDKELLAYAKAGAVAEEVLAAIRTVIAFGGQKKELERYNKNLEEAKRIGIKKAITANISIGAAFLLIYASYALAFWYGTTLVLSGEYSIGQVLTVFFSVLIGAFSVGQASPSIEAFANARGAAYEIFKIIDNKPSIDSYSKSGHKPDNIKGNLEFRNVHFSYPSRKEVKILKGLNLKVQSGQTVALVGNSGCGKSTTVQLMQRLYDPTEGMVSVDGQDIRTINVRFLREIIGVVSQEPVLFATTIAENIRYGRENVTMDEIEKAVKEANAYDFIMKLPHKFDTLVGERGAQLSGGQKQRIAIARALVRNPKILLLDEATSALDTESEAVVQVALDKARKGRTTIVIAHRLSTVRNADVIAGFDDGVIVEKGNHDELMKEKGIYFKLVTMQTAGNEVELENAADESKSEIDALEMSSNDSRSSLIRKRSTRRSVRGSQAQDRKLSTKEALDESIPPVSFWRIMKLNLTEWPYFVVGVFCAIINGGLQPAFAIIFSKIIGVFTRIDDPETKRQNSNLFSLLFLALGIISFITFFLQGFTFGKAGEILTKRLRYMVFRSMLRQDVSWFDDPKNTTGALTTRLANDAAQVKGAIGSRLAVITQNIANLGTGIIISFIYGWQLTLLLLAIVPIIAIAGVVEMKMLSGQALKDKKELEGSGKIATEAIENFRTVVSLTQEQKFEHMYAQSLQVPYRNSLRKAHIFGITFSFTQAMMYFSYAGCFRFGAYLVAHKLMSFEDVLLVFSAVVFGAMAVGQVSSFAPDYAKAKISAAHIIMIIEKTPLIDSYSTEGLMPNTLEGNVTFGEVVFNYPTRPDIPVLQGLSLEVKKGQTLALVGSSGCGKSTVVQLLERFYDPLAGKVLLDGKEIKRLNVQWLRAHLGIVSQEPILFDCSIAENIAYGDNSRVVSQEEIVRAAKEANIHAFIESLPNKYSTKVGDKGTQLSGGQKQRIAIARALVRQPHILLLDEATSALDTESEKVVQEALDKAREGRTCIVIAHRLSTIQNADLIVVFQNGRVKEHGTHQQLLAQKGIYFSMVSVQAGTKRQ
# In short: (§3)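 Cells were seeded at 5000/well for 24 h, then given colchicine, etoposide, mitoxantrone or topotecan ± non-toxic modulator (0.5–3.0 μM) for 72 h, with DMSO up to 0.5%. IC50 came from fitted curves (mean ± SD, three experiments). Fold-reversal = IC50 without modulator ÷ IC50 with modulator.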
# HEK293 [5] = assay: Effect on Colchicine-induced cytotoxicity against HEK293 cells assessed as fold change in colchicine IC50 at 0.5 uM after 72 hrs by CCK8 assay relative to colchicine IC50; format: cell-based; settings: human, hek293, 72 h; in short: as §2
# [6] = biological target: T1, ATP-dependent translocase ABCB1; assay: Reversal of human ABCB1-mediated multidrug resistance in HEK293/MDR19 cells assessed as fold change in colchicine IC50 at 1 uM after 72 hrs by CCK8 relative to colchicine IC50; format: cell-based; in short: as §3
# [7] = biological target: T2, Broad substrate specificity ATP-binding cassette transporter ABCG2 (Homo sapiens, UniProt Q9UNQ0); assay: Modulation of ABCG2 (unknown origin) expressed in H460-MX20 cells assessed as increase in intracellular pheophorbide A accumulation at 20 uM incubated for 1 hr by FACScan flow cytometry; format: cell-based
# T2 sequence (Q9UNQ0 whole entry): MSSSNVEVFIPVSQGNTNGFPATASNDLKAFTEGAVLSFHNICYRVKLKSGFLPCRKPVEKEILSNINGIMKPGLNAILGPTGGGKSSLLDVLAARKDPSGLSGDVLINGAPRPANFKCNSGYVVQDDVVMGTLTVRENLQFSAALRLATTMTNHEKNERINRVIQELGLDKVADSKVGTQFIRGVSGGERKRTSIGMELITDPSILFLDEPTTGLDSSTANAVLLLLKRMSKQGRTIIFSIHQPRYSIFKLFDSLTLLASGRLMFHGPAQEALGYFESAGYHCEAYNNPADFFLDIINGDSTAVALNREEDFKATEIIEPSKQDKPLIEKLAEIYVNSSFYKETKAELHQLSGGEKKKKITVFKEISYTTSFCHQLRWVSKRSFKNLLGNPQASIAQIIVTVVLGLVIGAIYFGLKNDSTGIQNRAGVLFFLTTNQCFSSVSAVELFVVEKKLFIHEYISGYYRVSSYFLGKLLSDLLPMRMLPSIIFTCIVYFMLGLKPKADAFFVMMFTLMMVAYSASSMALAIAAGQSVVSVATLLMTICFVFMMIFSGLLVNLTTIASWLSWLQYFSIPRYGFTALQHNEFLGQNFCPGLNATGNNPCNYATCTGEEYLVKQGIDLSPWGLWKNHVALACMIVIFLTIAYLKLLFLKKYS
# In short: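 Cells held drug-free 7 days. 3 × 10^5 cells were suspended in IMDM with 5% FCS and loaded with pheophorbide A (ex 395/em 670 nm) for 1 h, with or without LCA (20 μM for single-concentration accumulation) or Ko143 3 μM as reference. Read immediately by flow cytometry. Efflux inhibition was run over a concentration range; mean ± SD of three experiments.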
# [8] = biological target: T2, Broad substrate specificity ATP-binding cassette transporter ABCG2; assay: Reversal of ABCG2 (unknown origin)-mediated multidrug resistance in human H460-MX20 cells assessed as fold change in topotecan IC50 at 3 uM after 72 hrs by MTT assay relative to topotecan IC50; format: cell-based
# In short: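 Cells held drug-free 7 days, seeded at 5000 per well for 24 h, then exposed 72 h to mitoxantrone or topotecan dilutions with DMSO (≤0.5%), LCA 0.5–3.0 μM, or Ko143 1.0 μM. Viability was read by MTT. IC50 came from fitted dose-response curves of three independent experiments. Fold-reversal = IC50 without modulator divided by IC50 with modulator.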
# HEK293 [9] = assay: Induction of Calcein-AM accumulation in HEK293 cells at 20 uM incubated for 10 mins by FACScan flow cytometry; format: cell-based; settings: human, hek293, 10 min
# In short: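 Parental HEK293 cells (3 × 10^5) were resuspended in IMDM with 5% FCS and given calcein-AM with or without 20 μM modulator for 10 min. Intracellular calcein (ex 485/em 535 nm) was measured by flow cytometry; at least three independent experiments.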
# [10] = biological target: T2, Broad substrate specificity ATP-binding cassette transporter ABCG2; assay: Reversal of ABCG2 (unknown origin)-mediated multidrug resistance in human S1-M1-80 cells assessed as fold-change in topotecan IC50 at 0.5 uM after 72 hrs by MTT assay relative to topotecan IC50; format: cell-based; settings: s1-m1-80, 72 h
# In short: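 MTT readout in S1-M1-80 colon cancer cells (mitoxantrone-selected, held in 80 μM mitoxantrone, then drug-free 7 days before assay). Cells were seeded at 5000/well for 24 h, then given increasing mitoxantrone or topotecan with DMSO or non-toxic modulator for 72 h at 37 °C. IC50 came from fitted dose-response curves (at least three independent experiments). Fold-reversal = IC50 without modulator ÷ IC50 with modulator.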
# HEK293 [11] = assay: Effect on topotecan-induced cytotoxicity against HEK293 cells assessed as fold change in topotecan IC50 at 2 uM after 72 hrs by CCK8 assay relative to topotecan IC50; format: cell-based; settings: human, hek293, 72 h; in short: as §2
# S1 [12] = assay: Effect on mitoxantrone-induced cytotoxicity against human S1 cells assessed as fold change in mitoxantrone IC50 at 0.5 uM after 72 hrs by MTT assay relative to mitoxantrone IC50; format: functional; in short: as §1
compound,measurement,setting,value
C=CC(C)(C)c1cc(/C=C/C(=O)c2ccc(O)cc2)c(OC)cc1O [LICOAGROCHACONE A],fold change (FC),NCI-H460,1.7
same,Activity,S1 [1],2.7%
same,fold change (FC),HEK293 [2],0.7
same,fold change (FC),HEK293 [3],0.9
same,fold change (FC),[4],0.9
same,fold change (FC),HEK293 [5],1
same,fold change (FC),[6],0.8
same,Activity,[7],Active
same,fold change (FC),[8],10.1
same,Activity,HEK293 [9],Non-Toxic
same,fold change (FC),[10],9.8
same,fold change (FC),HEK293 [11],1
same,fold change (FC),S1 [12],1.1
